Experimental data from ChEMBL document CHEMBL1799944, “New 2-heterocyclyl-imidazo[2,1-i]purin-5-one derivatives as potent and selective human A3 adenosine receptor antagonists” (J Med Chem, 2011).

How the values were obtained:
Adenosine receptor A3 [1] = biological target: T1, Adenosine receptor A3 (Homo sapiens, UniProt P0DMS8); experiment: Inverse agonist activity at human recombinant A3 adenosine receptor expressed CHO cells by [35S]GTPgammaS binding assay; assay type: functional, cell-based
T1 sequence (P0DMS8 whole entry): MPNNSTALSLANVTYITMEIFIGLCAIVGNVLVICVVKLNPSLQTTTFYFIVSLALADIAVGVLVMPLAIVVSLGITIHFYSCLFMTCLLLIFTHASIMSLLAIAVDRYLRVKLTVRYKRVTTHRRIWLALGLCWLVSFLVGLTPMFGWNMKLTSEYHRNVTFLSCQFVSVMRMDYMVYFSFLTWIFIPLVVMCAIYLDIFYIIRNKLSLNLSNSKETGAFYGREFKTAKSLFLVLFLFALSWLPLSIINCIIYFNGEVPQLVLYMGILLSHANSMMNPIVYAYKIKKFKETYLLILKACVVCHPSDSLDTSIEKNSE

Adenosine receptor A3 [2] = biological target: T1, Adenosine receptor A3; experiment: Displacement of [3H]MRE 3008F20 from human adenosine A3 receptor expressed in CHO cells after 120 mins by scintillation spectrometry; assay type: cell-based
Summary of the method: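 Membranes from hA3 CHO cells (50 μg protein/assay) in 50 mM Tris HCl, 10 mM MgCl2, 1 mM EDTA pH 7.4, adenosine deaminase-treated. Incubated with 1 nM [3H]MRE 3008F20 and 6-8 ligand concentrations, 120 min at 4 °C. Nonspecific defined with 1 μM MRE 3008F20 (~25% of total). GF/B filtration, three ice-cold washes, scintillation counting. Ki via Cheng-Prusoff; geometric mean, 95% confidence limits, n = 3-6.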

Adenosine receptor A2a [3] = biological target: T2, Adenosine receptor A2a (Homo sapiens, UniProt P29274); experiment: Displacement of [3H]ZM 241385 from human adenosine A2A receptor expressed in CHO cells after 60 mins by scintillation spectrometry; assay type: cell-based
Adenosine receptor A2b = biological target: T3, Adenosine receptor A2b (Homo sapiens, UniProt P29275); experiment: Antagonist activity human adenosine A2B receptor expressed in CHO cells assessed as inhibition of NECA-mediated [3H]cAMP accumulation after 150 mins by scintillation counter; assay type: functional, cell-based
T3 sequence (P29275 whole entry): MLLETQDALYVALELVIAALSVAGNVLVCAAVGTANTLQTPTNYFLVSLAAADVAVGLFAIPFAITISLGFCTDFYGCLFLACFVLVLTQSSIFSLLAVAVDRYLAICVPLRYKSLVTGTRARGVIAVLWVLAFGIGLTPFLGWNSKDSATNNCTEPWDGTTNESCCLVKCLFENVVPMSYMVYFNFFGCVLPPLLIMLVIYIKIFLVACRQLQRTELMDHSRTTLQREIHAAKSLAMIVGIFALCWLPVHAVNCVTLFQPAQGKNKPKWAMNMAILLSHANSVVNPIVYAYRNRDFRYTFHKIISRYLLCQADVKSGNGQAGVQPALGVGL
Summary of the method: (§1)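 Intact CHO cells expressing hA2B (1 x 10^6 cells/assay), preincubated 10 min at 37 °C in saline buffer pH 7.4 with 2 IU/mL adenosine deaminase and Ro 20-1724. Antagonism of 100 nM NECA-stimulated cAMP rise. Stopped with cold 6% TCA, ether-extracted. cAMP measured by competition binding with [3H]cAMP and beef adrenal binding protein (4 °C, 150 min), charcoal separation, scintillation counting. IC50 by sigmoid nonlinear regression, mean ± SEM.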

[4] = biological target: T4, Adenosine receptor A1 (Homo sapiens) (UniProt P30542); experiment: Displacement of [3H]DPCPX from human adenosine A1 receptor expressed in CHO cells at =<5000 nM after 120 mins by scintillation spectrometry; assay type: cell-based
T4 sequence (whole entry): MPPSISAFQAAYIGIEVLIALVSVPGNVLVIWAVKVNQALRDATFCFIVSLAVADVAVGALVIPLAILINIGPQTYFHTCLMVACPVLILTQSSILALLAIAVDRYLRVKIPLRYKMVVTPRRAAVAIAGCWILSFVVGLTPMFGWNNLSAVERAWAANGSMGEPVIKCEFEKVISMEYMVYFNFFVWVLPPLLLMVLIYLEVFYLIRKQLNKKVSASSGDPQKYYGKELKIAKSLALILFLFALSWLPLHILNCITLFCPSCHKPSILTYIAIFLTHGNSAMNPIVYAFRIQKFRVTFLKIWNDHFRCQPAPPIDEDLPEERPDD
Summary of the method: (§2)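 hA1 CHO membranes (50 μg protein/assay) in 50 mM Tris HCl pH 7.4, pretreated with adenosine deaminase 2 UI/mL for 30 min at 37 °C. Incubated with 1 nM [3H]DPCPX plus 6-8 ligand concentrations for 120 min at 25 °C. Nonspecific binding defined with 1 μM DPCPX. Ki from IC50 by Cheng-Prusoff; geometric means with 95% confidence limits.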

Adenosine receptor A1 = biological target: T5, Adenosine receptor A1 (Homo sapiens, UniProt P30542); experiment: Displacement of [3H]DPCPX from human adenosine A1 receptor expressed in CHO cells after 120 mins by scintillation spectrometry; assay type: cell-based; summary of the method: as §2
T5 sequence (P30542 whole entry): T4 sequence (whole entry)

[5] = biological target: Adenosine receptors; A1 & A3 (Homo sapiens) (UniProt P30542+P0DMS8); experiment: Ratio of Ki for human adenosine A1 receptor to Ki for human adenosine A3 receptor
[6] = biological target: T6, Adenosine receptor A2b (Homo sapiens) (UniProt P29275); experiment: Antagonist activity human adenosine A2B receptor expressed in CHO cells assessed as inhibition of NECA-mediated [3H]cAMP accumulation at =<5000 nM after 150 mins by scintillation counter; assay type: functional, cell-based; summary of the method: as §1
T6 sequence (whole entry): T3 sequence (P29275 whole entry)

Homo sapiens = species on record: Homo sapiens; experiment: Ratio of Ki for human adenosine A2A receptor to Ki for human adenosine A3 receptor
Adenosine receptor A2a [7] = biological target: T2, Adenosine receptor A2a; experiment: Displacement of [3H]ZM 241385 from human adenosine A2A receptor expressed in CHO cells at <=5000 nM after 60 mins by scintillation spectrometry; assay type: cell-based
[8] = Solubility of compound in water; assay type: physicochemical
Adenosine receptor A3 [9] = biological target: T1, Adenosine receptor A3; experiment: Antagonist activity human adenosine A3 receptor expressed in CHO cells assessed as blockade of Cl-IB-MECA-mediated inhibition of forskolin-stimulated [3H]cAMP accumulation after 150 mins by scintillation counter; assay type: functional, cell-based
Summary of the method: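 hA3-expressing CHO cells (1 x 10^6 cells/assay), preincubated 10 min at 37 °C in saline buffer pH 7.4 with adenosine deaminase 2 IU/mL and Ro 20-1724. Antagonism of 100 nM Cl-IB-MECA inhibition of cAMP in presence of 1 μM forskolin. Stopped with cold TCA. cAMP by [3H]cAMP competition protein binding (4 °C, 150 min), scintillation counting. IC50 from sigmoid nonlinear regression, mean ± SEM.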

T2 sequence (P29274 whole entry): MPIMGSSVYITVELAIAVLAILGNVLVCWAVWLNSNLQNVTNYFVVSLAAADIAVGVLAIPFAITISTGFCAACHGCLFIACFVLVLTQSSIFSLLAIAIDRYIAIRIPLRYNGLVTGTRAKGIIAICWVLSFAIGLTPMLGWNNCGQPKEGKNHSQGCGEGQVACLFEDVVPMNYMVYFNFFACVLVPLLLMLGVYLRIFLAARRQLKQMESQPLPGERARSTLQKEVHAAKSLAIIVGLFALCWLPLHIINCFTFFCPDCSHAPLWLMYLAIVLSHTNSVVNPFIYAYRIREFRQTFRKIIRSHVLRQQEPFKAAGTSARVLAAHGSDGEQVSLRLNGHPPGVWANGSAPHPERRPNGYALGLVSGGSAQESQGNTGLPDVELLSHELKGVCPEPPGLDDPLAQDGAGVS

Row | Compound | IC50 (Adenosine receptor A3 [1]) [nM] | Ki (Adenosine receptor A3 [2]) [nM] | Ki (Adenosine receptor A2a [3]) [nM] | IC50 (Adenosine receptor A2b) [nM] | inhibition [4] [%] | Ki (Adenosine receptor A1) [nM] | Ratio Ki [5] | inhibition [6] [%] | Ratio Ki (Homo sapiens) | inhibition (Adenosine receptor A2a [7]) [%] | solubility [8] [mg/mL] | IC50 (Adenosine receptor A3 [9]) [nM]
1 | CC[C@@H]1CN2C(=O)N(C)c3nc(-c4cc(Cl)cc(Cl)c4Cl)[nH]c3C2=N1 | 4 | – | – | – | – | – | – | – | – | – | – | –
2 | CCCN1C(=O)N2C[C@@H](CC)N=C2c2[nH]c(C34CCC(O)(CC3)CC4)nc21 | – | – | – | – | – | – | – | – | – | – | > 100 | –
3 | COc1cc(-c2nc3c([nH]2)C2=NC(C)CN2C(=O)N3Cc2ccccc2)on1 (racemic) | – | 2.68 | > 5000 | > 5000 | 35 | > 5000 | 1800 | 11 | > 1800 | 5 | – | 20.4

Continued, values first:

Row | IC50 (Adenosine receptor A3 [1]) [nM] | Ki (Adenosine receptor A3 [2]) [nM] | Ki (Adenosine receptor A2a [3]) [nM] | IC50 (Adenosine receptor A2b) [nM] | inhibition [4] [%] | Ki (Adenosine receptor A1) [nM] | Ratio Ki [5] | inhibition [6] [%] | Ratio Ki (Homo sapiens) | inhibition (Adenosine receptor A2a [7]) [%] | solubility [8] [mg/mL] | IC50 (Adenosine receptor A3 [9]) [nM] | Compound
4 | – | 12.2 | > 5000 | > 5000 | 22 | > 5000 | > 400 | 24 | 330 | 9 | – | – | Cc1cc(-c2nc3c([nH]2)C2=NC(C)CN2C(=O)N3Cc2ccccc2)nn1C (configuration not stated)
5 | – | 2.36 | > 5000 | > 5000 | 30 | > 5000 | 2100 | 13 | 2100 | 1 | – | 14.5 | C=CCN1C(=O)N2CC(C)N=C2c2[nH]c(-c3cc(OC)nn3C)nc21 (racemic)
6 | – | 12.5 | > 5000 | > 5000 | 20 | > 5000 | – | 16 | 330 | 1 | – | – | C=CCN1C(=O)N2CC(CC)N=C2c2[nH]c(-c3cc(C)n(C)n3)nc21 (racemic)
7 | – | 15 | > 5000 | > 5000 | 28 | > 5000 | – | 27 | 330 | 13 | – | – | CCC1CN2C(=O)N(Cc3ccccc3)c3nc(-c4cc(C)n(C)n4)[nH]c3C2=N1 (racemic)
